Assay results collected from several papers.
Each line is one published result; the experiments were not run side by side.
Read-out: cell growth or viability

`Cc1ncsc1-c1ccc([C@H](C)NC(=O)[C@@H]2C[C@@H](O)CN2C(=O)[C@@H](NC(=O)CCCCCCCCCCS(=O)(=O)NC(=O)c2nc(N3CCc4cccc(C(=O)Nc5nc6ccccc6s5)c4C3)ccc2-c2cnn(CC34CC5CC(CC(C5)C3)C4)c2C)C(C)(C)C)cc1` has an IC50 of 0.0341 µM (MOLT-4; MTS; 48 h).
The IC50 of `O=C(NO)c1ccc(Cn2cnc3c(Nc4ccc(F)c(Cl)c4)ncnc32)cc1` is reported as 1.2 µM (Jurkat; MTT; 72 h).
For `CCc1oc2cc(S(=O)(=O)Nc3ccc(S(=O)(=O)Nc4nccs4)cc3)ccc2c1C(=O)c1cc(Br)c(O)c(Br)c1`, the IC50 was 62.2 µM (T47D; MTT; 96 h).
`O=C(CSc1nc2ccccc2s1)N/N=C/c1ccc(OCC(=O)Nc2cccc(Br)c2)cc1` has an IC50 of 65.5 µM (LN-229; MTS; 72 h).
The IC50 of `C=C1C[C@@]23CC[C@H]4[C@@](C)(CCC[C@@]4(C)C(=O)O)[C@@H]2CC[C@@H]1C3` is reported as 150 µM (T47D; MTT; 75 h).
`O=c1cc(OCc2cc(-c3ccc(C(F)(F)F)cc3)no2)c2ccccc2o1` gave an IC50 of > 100 µM (LN-229; MTS; 72 h).
`Cc1ncsc1-c1ccc([C@H](C)NC(=O)[C@@H]2C[C@@H](O)CN2C(=O)[C@@H](NC(=O)CCCCCCCCCCCS(=O)(=O)NC(=O)c2nc(N3CCc4cccc(C(=O)Nc5nc6ccccc6s5)c4C3)ccc2-c2cnn(CC34CC5CC(CC(C5)C3)C4)c2C)C(C)(C)C)cc1` gave an IC50 of 0.0701 µM (MOLT-4; MTS; 48 h).
The IC50 of `O=C(CSc1nc2ccccc2s1)N/N=C/c1ccc(OCC(=O)Nc2cccc(Cl)c2)cc1` is reported as 7.7 µM (MOLT-4; MTS; 72 h).
`CN1CCC(NC2CCc3[nH]c4c(C(N)=O)ccc(-c5ccccc5Cl)c4c3C2)CC1` (stereo not shown) gave an IC50 of 0.0193 µM (Jurkat; 96 h).
For `CCOc1ccc2[nH]cc(C(=O)C(C#N)=Cc3cn(CC)c4ccccc34)c2c1`, the IC50 was 5.8 µM (MIA PaCa-2; MTT; 48 h).
For `Cc1ncsc1-c1ccc([C@@H](C)NC(=O)[C@H]2C[C@H](O)CN2C(=O)[C@H](NC(=O)CCNC(=O)C23CC4CC(CC(Cn5ncc(-c6ccc(N7CCc8cccc(C(=O)Nc9nc%10ccccc%10s9)c8C7)nc6C(=O)O)c5C)(C4)C2)C3)C(C)(C)C)cc1`, the IC50 was > 1 µM (MOLT-4; MTS; 48 h).
`O=C(NO)c1ccc(Cn2cnc3c(Nc4cccc([N+](=O)[O-])c4)ncnc32)cc1` gave an IC50 of 0.89 µM (Jurkat; MTT; 72 h).
`CCn1cc(C=C(C#N)C(=O)c2c[nH]c3ccc(OC)cc23)c2ccccc21` has an IC50 of 15.5 µM (MIA PaCa-2; MTT; 48 h).
With `Cc1ncsc1-c1ccc([C@H](CC(=O)NCCCCCCNC(=O)c2nc(N3CCc4cccc(C(=O)Nc5nc6ccccc6s5)c4C3)ccc2-c2cnn(CC34CC5CC(CC(C5)C3)C4)c2C)NC(=O)[C@@H]2C[C@@H](O)CN2C(=O)[C@@H](NC(=O)C2(C#N)CC2)C(C)(C)C)cc1` the IC50 was 0.117 µM (MOLT-4; MTS; 48 h).
With `COc1ccc(Nc2ncnc3c2ncn3Cc2ccc(C(=O)NO)cc2)cc1` the IC50 was 0.7 µM (Jurkat; MTT; 72 h).
With `N#Cc1ccc(-c2cc(CNc3cccc4cccnc34)on2)cc1` the IC50 was 27.2 µM (LN-229; MTS; 72 h).
The IC50 of `NS(=O)(=O)c1ccc(-n2nc(C(=O)NN=Cc3cccnc3)cc2-c2ccccc2)cc1` is reported as 27.8 µM (PaCa-2; fluorescence; 48 h).
With `O=c1cc(OCc2cc(-c3ccccn3)no2)c2ccccc2o1` the IC50 was > 100 µM (LN-229; MTS; 72 h).
`CCn1cc(C=C(C#N)C(=O)c2c[nH]c3cc(OC)c(OC)cc23)c2ccccc21` has an IC50 of 13 µM (MIA PaCa-2; MTT; 48 h).
`Cc1nc(Nc2ncc(C(=O)Nc3c(C)cccc3Cl)s2)cc(N2CC[C@H](O)C2)n1` has an IC50 of > 10 µM (SU-DHL-2; ATP luminescence; 72 h).
For `Cc1ncsc1-c1ccc([C@H](C)NC(=O)[C@@H]2C[C@@H](O)CN2C(=O)[C@@H](NC(=O)CCCS(=O)(=O)NC(=O)c2nc(N3CCc4cccc(C(=O)Nc5nc6ccccc6s5)c4C3)ccc2-c2cnn(CC34CC5CC(CC(C5)C3)C4)c2C)C(C)(C)C)cc1`, the IC50 was 0.0083 µM (MOLT-4; MTS; 48 h).
The IC50 of `Clc1ccc(-c2cc(CNc3cccc4cccnc34)on2)c(Cl)c1` is reported as 54.4 µM (LN-229; MTS; 72 h).
`Cc1c(-c2ccc(N3CCc4cccc(C(=O)Nc5nc6ccccc6s5)c4C3)nc2C(=O)NCCOCCOCCNc2cccc3c2C(=O)N(C2CCC(=O)NC2=O)C3=O)cnn1CC12CC3CC(CC(C3)C1)C2` (stereo not shown) gave an IC50 of 0.0164 µM (MOLT-4; MTS; 48 h).
`NS(=O)(=O)c1ccc(-n2nc(C(=O)NN3C(=O)CCC3=O)cc2-c2ccccc2)cc1` has an IC50 of 27.4 µM (PaCa-2; fluorescence; 48 h).
The IC50 of `Cc1ncsc1-c1ccc([C@@H](C)NC(=O)[C@H]2C[C@H](O)CN2C(=O)[C@H](NC(=O)CCCCCCNC(=O)C23CC4CC(CC(Cn5ncc(-c6ccc(N7CCc8cccc(C(=O)Nc9nc%10ccccc%10s9)c8C7)nc6C(=O)O)c5C)(C4)C2)C3)C(C)(C)C)cc1` is reported as 0.157 µM (MOLT-4; MTS; 48 h).
`COC[C@H](NC(=O)c1ccn(S(C)(=O)=O)c1)C(=O)Nc1nc(-c2cccc(N3C[C@@H](C)O[C@@H](C)C3)n2)cs1` has an IC50 of 0.008 µM (LNCaP; ATP luminescence; 7 days).
`COc1ccc(C=NNC(=O)c2cc(-c3ccccc3)n(-c3ccc(S(N)(=O)=O)cc3)n2)cc1OC` gave an IC50 of 20.5 µM (PaCa-2; fluorescence; 48 h).
`Cc1c(-c2ccc(N3CCc4cccc(C(=O)Nc5nc6ccccc6s5)c4C3)nc2C(=O)NCCOCCOCCOCCO)cnn1CC12CC3CC(CC(C3)C1)C2` gave an IC50 of 0.0169 µM (MOLT-4; MTS; 48 h).
